# Compounds with a hit are over-represented: about 2.5% of the library has one in this group of screens.
# UCH37 DUB inh: inhibitors of human UCH37 deubiquitinase, primary screen, biochemical, Ub-AMC cleavage, fluorescence. Ubiquitin carboxyl-terminal hydrolase isozyme L5 (Homo sapiens), Q9Y5K5. purified proteasome/UCH37. inhibition, % (test concentration not listed). actives 0.33% (n = 330,000);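 active = mean inhibition over replicate wells above about 20%, limit read from the data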;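 note: 0% = compound-free wells with enzyme and 100% = wells lacking proteasome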
# Target sequence (Q9Y5K5 whole entry, looked up): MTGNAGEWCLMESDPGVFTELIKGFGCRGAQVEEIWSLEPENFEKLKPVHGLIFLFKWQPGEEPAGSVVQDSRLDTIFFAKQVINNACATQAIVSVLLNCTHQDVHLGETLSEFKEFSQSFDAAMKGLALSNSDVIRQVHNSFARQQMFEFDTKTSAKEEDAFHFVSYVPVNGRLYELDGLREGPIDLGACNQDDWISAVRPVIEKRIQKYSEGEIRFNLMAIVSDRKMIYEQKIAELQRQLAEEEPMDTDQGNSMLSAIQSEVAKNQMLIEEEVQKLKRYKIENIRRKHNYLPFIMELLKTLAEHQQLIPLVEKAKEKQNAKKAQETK
#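 Assay system: Proteasome-bound UCH37. Buffer or medium: pH 7.4 Tris-HCl (50 mM) with ovalbumin, ATP-MgCl2, DTT. Incubation: 30 min preincubation with enzyme, 25 min cleavage at room temperature. Measured by: fluorescence, ex 355 nm, em 460 nm. Read-out basis: percent inhibition. Control set: wells without proteasome as full block, compound-free enzyme plus substrate as uninhibited.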
# T cell modulator: modulators of CD8 T cell-vesicle binding, primary screen, mouse 2C CD8+ T cells, flow cytometry; AID 2052, 2009; 2C CD8+ T cell-vesicle binding; hits give low values; response (vesicle binding), % at 7 µM; actives 0.068% (n = 330,000);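 active = response, share of CD8 T cells binding vesicles, and their 90th percentile fluorescence all below set limits, cut at about 80% in these data, passing the limit was not always enough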;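 note: values below 100% mean blocked vesicle binding to the CD8+ T cells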
#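 Also added: QL9-peptide-loaded Drosophila micro-vesicles bearing Ld, ICAM-1 and B7-1; Test system: purified 2C TCR transgenic mouse naive CD8+ T cells; Measured by: cytometric PE anti-B7-1 and Alexa647 anti-CD8 signals after 1% paraformaldehyde fixation; Timing: binding step 1.5 h, 37 °C, antibody labelling 20 min, ice.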
# MEKK3 PB1 HTS: modulators of MEKK3-MEK5 PB1 binding, primary screen, biochemical, wildtype MEKK3, multiplex bead flow cytometry, Alexa488-MEK5; actives 1.4% (n = 290,000); binding response (% of control), % at 10 µM; Mitogen-activated protein kinase kinase kinase 3 (Homo sapiens), Q99759; bead-based flow cytometry, Alexa488-MEK5 binding to MEKK3; actives lie on both sides; 0 = blocked by unlabeled MEK5, 100 = vehicle;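 active = binding response more than 3 SD above or below the average of its plate-row segment, actives on both sides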;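 note: Alexa488 bead fluorescence after subtracting the streptavidin-only scavenger bead signal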
# Rce1 inhib: yeast Rce1p protease inhibitors, primary screen, biochemical, fluorescence, cell-free homogeneous | CAAX prenyl protease 2 (Saccharomyces cerevisiae (strain ATCC 204508 / S288c)), Q03530 | yeast membranes, quenched prenylated peptide cleavage fluorescence | calls only | actives 0.27% (n = 290,000) | AID 2563, 2010;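 active = fall in fluorescence gain of 50% or more versus controls, with final raw signal at or below 3038400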;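 note: plate controls were neutral control wells for no effect and wells lacking membranes for full effect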
# Target sequence (Q03530 whole entry, looked up): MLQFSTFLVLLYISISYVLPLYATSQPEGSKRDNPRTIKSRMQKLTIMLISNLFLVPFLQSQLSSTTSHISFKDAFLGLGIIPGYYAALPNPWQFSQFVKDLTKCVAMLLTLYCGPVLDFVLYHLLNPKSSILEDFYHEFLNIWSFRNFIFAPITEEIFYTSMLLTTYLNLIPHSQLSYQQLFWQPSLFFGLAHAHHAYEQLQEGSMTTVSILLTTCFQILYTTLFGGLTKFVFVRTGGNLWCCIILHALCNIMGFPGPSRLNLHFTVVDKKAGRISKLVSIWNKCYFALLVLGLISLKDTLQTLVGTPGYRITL
# MEKK2wt PB1 HTS: modulators of MEK5 binding to wildtype MEKK2, primary screen, biochemical, multiplex bead flow cytometry, Alexa488-MEK5; Alexa488-MEK5 binding to MEKK2 WT; actives lie on both sides; binding response (% of control), % at 10 µM; actives 1.1% (n = 290,000); in the data active = binding response below about 67% or above about 130%
# MEKK2 mut-MEK5: MEK5 binding signal on mutant MEKK2 PB1, primary screen, biochemical, multiplex bead flow cytometry, Alexa488-MEK5; Alexa488-MEK5 binding to MEKK2 mutant; percent response, % at 10 µM; actives 0.35% (n = 290,000); AID 1530, 2009; in the data active = percent response above about 24%, passing the limit was not always enough
# * marks the source's active call; other numbers are inactive results; i = inactive; nt = no result given; + = active, no number; [ ] = dose if it differs, or a comment.
SMILES,UCH37 DUB inh,T cell modulator,MEKK3 PB1 HTS,Rce1 inhib,MEKK2wt PB1 HTS,MEKK2 mut-MEK5
CON=CCC(=O)c1ccc(OC)cc1,2,nt,nt,nt,nt,nt
O=C(NN=Cc1ccc(N2CCCC2)c([N+](=O)[O-])c1)c1cccnc1,21*,nt,nt,nt,nt,nt
CCN(CC)c1ccc2cc(C(N)=O)c(=NNC(=O)c3ccncc3)oc2c1,22*,nt,nt,nt,nt,nt
COC(C/C=C\C(=O)[C@H](C)OCc1ccccc1)OC,nt,nt,100,+,98,-2
COc1ccc(N2C(=O)/C(=C/N(C)C)NC2=S)cc1,23*,285,102,nt,102,7
CSC(=NN=C(N)c1cnccn1)SC,11,nt,nt,nt,nt,nt
O=C(N/N=C/c1ccc(OCc2ccccc2)cc1)c1cccs1,nt,78*,100,i,93,-1
COc1ccc(C=NNC(=O)c2ccc(COCC(F)(F)C(F)F)cc2)cc1,-13,nt,nt,nt,nt,nt
Cc1nc2cc(NC(=O)N3CCCC3)ccc2n1C,6,711,90,i,77,-13
O=C(O)CCc1nc2cc(C(F)(F)F)ccc2n(Cc2ccccc2)c1=O,-2,181,106,+,99,1
CC(N)c1ccc(Cl)cc1Cl (stereo not drawn),4,32*,112,i,116,26
CN1CCc2c(sc(N=Cc3cc(C(C)(C)C)ccc3O)c2C#N)C1,1,nt,nt,nt,nt,nt
COc1ccc(C=NNC(=O)CN(CCc2ccccc2)S(=O)(=O)c2ccc(NC(C)=O)cc2)cc1OC,7,nt,nt,nt,nt,nt
CCO/C(=C/c1sc2ccc(OC)cc2[n+]1CCCS(=O)(=O)[O-])CC,21*,314,98,i,99,1
CCOC(=O)c1[nH]c(C)c(/C(O)=C2\C(=O)C(=O)N(CCN(C)C)C2c2ccncc2)c1C (stereo not drawn),29*,144,104,i,103,-2
COc1ccc(CCN(C)C(=O)c2ccc(S(=O)(=O)Nc3ccccc3C)cc2)cc1OC,1,280,89,+,92,-6
Cc1cc(C)n2cc(CSc3ncccc3C(=O)O)nc2n1,-33,246,103,+,103,3
Oc1ccc(C=NNc2cc(N3CCCC3)nc(N3CCCC3)n2)cc1O,16,nt,nt,nt,nt,nt
Nc1ccc(Cc2ccc(N)c(C(=O)O)c2)cc1C(=O)O,2,240,102,+,101,2
COc1ccc(C=NNC(=O)c2cccnc2)c2ccccc12,-15,nt,nt,nt,nt,nt
CCOc1ccc(CC(=O)N2CCN=C2SCc2ccc([N+](=O)[O-])cc2)cc1,4,212,106,i,102,0
Cc1cc(C)n(C(=O)c2sc3cc(F)ccc3c2Cl)n1,-3,0.0*,98,i,102,-1
N#CCC(=O)NN=Cc1ccc(OCC(=O)Nc2ccc(F)cc2)cc1,0,nt,nt,nt,nt,nt
CCN(CC)S(=O)(=O)c1ccc(Cl)c(NC(=O)COC(=O)C2CCCCC2)c1,5,0.0*,nt,nt,nt,nt
COc1ccc2sc(/C=C/c3ccccc3O)[n+](C)c2c1,14,nt,94,nt,4.0*,19
SMILES,UCH37 DUB inh,T cell modulator,MEKK3 PB1 HTS,Rce1 inhib,MEKK2wt PB1 HTS,MEKK2 mut-MEK5
O=C(CCn1c(=O)[nH]c2ccsc2c1=O)N1CC(=O)N(CCc2ccccc2)C(=O)C1,2,200,74*[inhibitor],i,81,-9
CN(C)C=Nc1nc2nccc(-c3ccccc3)n2n1,i,nt,nt,nt,nt,nt
Cc1ccc(C=NNC(=O)c2nnn(-c3nonc3N)c2CSc2ccccc2)s1,-55,nt,nt,nt,nt,nt
CCN(CC)S(=O)(=O)c1cc(NC(=O)c2n[nH]c(=O)c3ccccc23)ccc1C,1,258,99,i,-3.0*,4
O=C(O)c1ccc(N/N=C/c2ccc(-c3ccccc3Cl)o2)cc1,nt,159,93,+,94,-10
CCn1ncc(C2=NOC(C(=O)Nc3ccc(C)cc3)C2)c1C (stereo not drawn),0,188,99,i,95,-1
Cc1nn(-c2ccccc2)c(Cl)c1C=NNc1nnc(C)c(=O)[nH]1,4,nt,nt,nt,nt,nt
COc1ccccc1Nc1nc2nonc2nc1N1CCCCC1C (stereo not drawn),5,285,99,nt,97,-3
CCc1ccc(-c2csc(-c3c[nH]c4ccccc34)n2)cc1,-5,255,108,i,132,1
Cc1ccc2c(c1)c1c(n2CC(O)CN2CCOCC2)CCCC1 (stereo not drawn),nt,329,102,i,19*,20
COc1ccccc1N1CCN(C(=O)c2coc(=O)c(Br)c2)CC1,-118,i,97,+,96,-12
Cc1c(Cc2ccccc2)c(=O)oc2c(C)c(OCC(=O)N3CCC(C(=O)O)CC3)ccc12,-139,233,103,+,101,2
Cc1cc(C)nc(NS(=O)(=O)c2ccccc2)n1,1,278,104,i,100,1
Cc1cc(NS(=O)(=O)c2ccccc2)c([N+](=O)[O-])cc1C,nt,250,95,+,96,-2
C=CCNC(=S)NNC(=O)C(CCC(C)C)CC(C)(C)O (stereo not drawn),31*,346,107,i,108,8
CN(C)S(=O)(=O)N1CCC(Oc2cccc(C(=O)NCCC3=CCCCC3)c2)CC1,22*,173,99,i,98,-4
COc1ccc(Cn2c(N)c(S(=O)(=O)c3cccs3)c3nc4ccccc4nc32)cc1,-163,648,109,+,113,3
Cc1nc2ccccc2c(=O)n1N=Cc1ccncc1,5,nt,nt,nt,nt,nt
CCn1c(N2CCN(CC(=O)c3ccc(OC)cc3)CC2)nc2ccccc21,3,nt,2.0*[inhibitor],nt,2.0*[inhibitor],-18
O=C(CNC(=O)C(c1ccccc1)c1ccccc1)NN=Cc1ccc(C(=O)O)cc1,1,nt,nt,nt,nt,nt
CCCCCCOc1ccc(N2C(=O)CC(NCc3ccc(S(N)(=O)=O)cc3)C2=O)cc1 (stereo not drawn),-1,227,95,i,-4.0*,-2
CCCc1ccc(S(=O)(=O)Nc2ccc(C)c(NS(C)(=O)=O)c2)cc1,2,229,104,i,106,1
Cc1cc(C)n2nc(SCC(=O)NN=Cc3ccccc3F)nc2n1,0,nt,nt,nt,nt,nt

# Screening results: PubChem BioAssay, several laboratories
